Rows were chosen to be rich in hits. Some 2.5% of all compounds tested hit in one or more screens of this group.
DSG3 Ab inh – human desmoglein-3 autoantibody binding inhibition; P32926; DSG3-coupled beads, scFv-anti-DSG3-GFP binding, flow cytometry; active compounds read low; AID 588358; actives 0.48% (n = 310,000); binding (percent of control), % at 10 µM;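 active = binding more than 3 SD below its plate's average and above zero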;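 note: hits lower antibody fragment binding to DSG3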
TRPC4 act – TRPC4 (mouse) channel activation; Q9QUQ5; HEK293 TRPC4beta/mu-opioid, Fluo4 calcium fluorescence; active compounds read high; B-score at 10 µM; actives 0.49% (n = 310,000); AID 2237;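 active = B-score above 5 SD of library B-scores, and initial fluorescence ratio not above library mean plus 5 SD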;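 note: positive B-score marks a calcium rise read as TRPC4 activation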
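Technique: kinetic Fluo4 calcium fluorescence; Test system: TRPC4beta and mu-opioid receptor HEK293 stable cells; Measure: B-scored integrated calcium fluorescence ratio; Benchmarks: low control buffer alone, high control maximal DAMGO; Schedule: 45 min room-temperature Fluo4 loading, 110 s read.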
TRPC4 inh – inhibitors of mouse TRPC4 channel; actives 0.39% (n = 300,000); HEK293 TRPC4beta/mu-opioid, DAMGO-evoked Fluo4 calcium flux; active compounds read low; Q9QUQ5; AID 2247; B-score at 10 µM;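 active = B-score over 3 SD under the library average, no early fluorescence shift, positive overall ratio signal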
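Assay system: HEK293 cells with stable TRPC4beta plus mu-opioid receptor expression; Probe or stimulus: DAMGO in two steps, submaximal then maximal; Dosing: single-point compound dosing; Measured by: Fluo4 calcium-dye fluorescence, kinetic read; Read-out basis: B score from integrated Fluo4 fluorescence ratio.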
TRPC6 inhibitor – blocks the mouse TRPC6 cation channel; AID 2553; B-score at 10 µM; actives 1.1% (n = 310,000); HEK293-TRPC6, membrane potential dye, ACh-evoked depolarization; active compounds read low; Q61143;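 active = B-score under library mean minus 3 SD, initial fluorescence not abnormally high, positive integrated signal ratio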;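 note: B-score derived from integrated fluorescence ratio over the kinetic read; more negative B-score means stronger inhibition of depolarization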
TRPC4 PAM – TRPC4 (mouse) allosteric potentiation; actives 0.42% (n = 310,000); HEK293 TRPC4beta/mu-opioid, DAMGO EC20, Fluo-4 Ca2+ flux; active compounds read high; B-score at 10 µM;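 active = B-score of calcium response area above 5 SD of library B-scores, with initial fluorescence ratio within 5 SD of library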;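 note: B-score of integrated fluorescence ratio over time as area under calcium response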
TRPC6 activator – mouse TRPC6 channel activation; Q61143; HEK293-TRPC6 membrane potential dye fluorescence; active compounds read high; B-score at 10 µM; actives 0.13% (n = 310,000);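 active = B-score of the integrated fluorescence ratio above library mean plus 3 SD, and starting fluorescence ratio within library mean plus 5 SD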;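 note: higher score means more depolarization so channel activation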
Numbers without * were called inactive; i = inactive; nt = no result given.

SMILES | DSG3 Ab inh | TRPC4 act | TRPC4 inh | TRPC6 inhibitor | TRPC4 PAM | TRPC6 activator
COc1ccc(-n2ccc(=O)c(C(=O)Nc3ccc(S(=O)(=O)Nc4nccs4)cc3)n2)cc1 | 49.0* | i | i | i | i | i
Clc1ccc(CN2C3=NCCN3c3ccccc32)cc1Cl | 105.3 | i | -6* | i | i | i
CCN(CC)c1ncnc2scc(C3COc4ccccc4O3)c12 (configuration not stated) | 102.4 | i | -7* | i | i | i
COc1ccc(-c2nsc3c(N4CCCCC4C)ncnc23)cc1 (configuration not stated) | 101.9 | i | i | i | 11* | i
O=C(/C=C/c1ccccc1Cl)N(c1ccccn1)C1CCCCC1 | 112.9 | i | i | i | 16* | i
Clc1ccc(SCc2cn3ccccc3n2)cc1 | 103.3 | i | i | i | i | i
COc1cc(OC)c(OC)cc1CN1CCN(Cc2ccc(SC)cc2)CC1 | 96.1 | 43* | i | i | i | i
Cc1ccc(C(C)(C)C)c(OCCCn2ccnc2)c1 | 104.7 | i | i | i | i | i
CCCCCC(=O)NNC(=S)NC(=O)c1cccc([N+](=O)[O-])c1 | 102.0 | 60* | i | i | i | i
CCc1nnc(NC(=O)CSc2nnc(CCc3nc4ccccc4[nH]3)n2C)s1 | 104.0 | i | i | i | i | i
O=C(NCCc1cccc(Cl)c1)c1ccc(OC2CCN(Cc3ccccn3)CC2)cc1 | 115.0 | 150* | i | i | i | i
Cc1ccc(C(=O)NC(=S)NNC(=O)COc2ccccc2C)cc1 | 118.4 | 54* | i | i | i | i
CCOC(=O)C1CCN(Cc2ccc(OCc3ccccc3)cc2)CC1 | 104.9 | i | i | i | i | i
O=C(CS(=O)CC(=O)Nc1cccnc1)Nc1ccc(F)cc1 (configuration not stated) | nt | i | i | i | i | i
COc1cc(-c2n[nH]c(=S)n2/N=C/c2cccn2C)cc(OC)c1OC | nt | 52* | i | i | i | i
Cn1cccc1/C=N\NC(=O)C1COc2ccc(C(C)(C)C)cc2O1 (configuration not stated) | 23.8* | i | i | i | i | i
O=[N+]([O-])c1ccc2cn[nH]c2c1 | 42.6* | i | i | i | i | i
O=C(Nc1ccc(CN2CCOCC2)cc1)c1ccc(-c2cccc([N+](=O)[O-])c2)o1 | 98.9 | i | i | i | i | i
Cc1ccc(-c2nn(-c3cccc(F)c3)cc2CN2CCN(c3ccccn3)CC2)o1 | 93.0 | i | i | i | i | i
COc1cc(C(=O)OCC(=O)NC(=O)C2CCCCC2)ccc1OC(F)F | 105.3 | i | i | i | i | i
NC(=S)N/N=C/c1ccc(-c2cc(Cl)ccc2Cl)o1 | 89.6 | i | i | i | i | i
Cc1ccc(-n2ncc3c2CC(C)(C)CC3NC(=O)c2c(C)noc2C)cc1 (configuration not stated) | nt | i | i | i | i | i
Cc1ccc(CC(CC(=O)O)C(=O)NCC23CC4CC(CC(C4)C2)C3)cc1 (configuration not stated) | 100.2 | i | i | i | 14* | i
COCCNC(=O)c1ccc2c(c1)C(=O)c1ccccc1-2 | 102.7 | i | i | i | i | i
COc1ccc(C(=O)N(c2ccccc2)C2C=CS(=O)(=O)C2)cc1 (configuration not stated) | 102.3 | i | i | i | i | i
SMILES | DSG3 Ab inh | TRPC4 act | TRPC4 inh | TRPC6 inhibitor | TRPC4 PAM | TRPC6 activator
Cc1ccc(C)n1-c1ncc(Br)cn1 | 96.7 | i | i | i | 21* | i
CCOCCCn1c(SC(C)C(=O)NCC2CCCO2)nc2sc(C)c(C)c2c1=O (configuration not stated) | 94.5 | nt | nt | nt | nt | nt
O=C(O)c1ccc(-n2ncc3c2/C(=C/c2cccc([N+](=O)[O-])c2)CC3)cc1 | 91.3 | i | i | i | i | i
Cn1c(NCc2ccc(Cl)cc2)nc2ccccc21 | 103.6 | i | i | i | i | i
COc1ccc(CN2CCN(Cc3ccc(C)cc3)CC2)c(OC)c1 | 99.6 | i | i | i | i | i
Cc1cc(C)nc(N/N=C/c2cc(C)n(CC(F)(F)F)c2C)n1 | 105.1 | i | i | i | i | i
COc1ccc(-c2nc3ccccc3[nH]2)cc1 | 123.0 | i | i | i | i | i
Cc1ccc(S(=O)(=O)N2CCCOC2CNC(=O)C(=O)NCc2ccc3c(c2)OCO3)cc1 (configuration not stated) | nt | i | i | i | i | i
CC(C)Oc1ccc(C2CC(=O)N(c3ccc(N(C)C)cc3)C2=O)cc1 (configuration not stated) | 77.3* | i | i | i | i | i
Cc1cccc(N2CCN(C(=S)Nc3ccc4nc5n(c(=O)c4c3)CCCCC5)CC2)c1C | 74.3 | i | i | i | i | i
CC[C@]1(C(=O)OC)[C@H]2C(=O)N(C)C(=O)[C@H]2[C@H]2CN=C(SC)N21 | 104.7 | nt | nt | nt | nt | nt
NC(CCCCc1ccccc1)c1cccc2ccccc12 (configuration not stated) | nt | i | i | -7.88* | i | i
CCC(=O)NNC(=S)NC(=O)c1ccc(C)cc1 | 100.6 | i | i | i | i | i
CN(C)c1ccc(NC(=O)Cn2ncn3c(cc4ccccc43)c2=O)cc1 | 92.1 | i | i | i | i | i
O=C(N/N=C\C=C\c1ccc2c(c1)OCO2)C1COc2cc3ccccc3cc2O1 (configuration not stated) | 100.9 | i | i | i | 12* | i
CCOC(=O)c1ccc(-c2ccc(/C=N/NC(=O)c3cncc(Br)c3)o2)cc1 | 75.4* | i | i | i | i | i
CCCC(C(=O)NC1CCCC1)N(C(=O)Cn1nnc(-c2ccc(C)o2)n1)c1ccccc1F (configuration not stated) | nt | i | i | i | i | i
COc1ccc(CN2CCN(Cc3ccc(C(F)(F)F)cc3)CC2)c(OC)c1 | 100.5 | i | -6* | i | i | i
Cc1cc(SCC(=O)c2cccc([N+](=O)[O-])c2)nc(=O)[nH]1 | 99.6 | i | i | i | 41* | i
COCCN1CCN(c2c3c(nc4cc(-c5cccc(F)c5)nn24)CCC3)CC1 | nt | 60* | i | i | 11* | i

Bioassay records as filed in PubChem BioAssay.
